# Published values from different studies.
# Protocols differ between the studies behind these lines.
# Read-out: cell growth or viability
SMILES,cell line,method,tested at,time,quantity,value
COc1ccc(-c2nc(NN=C3C(=O)Nc4ccc(Br)cc43)c3ccccc3n2)cc1OC,ZR75,,10 µM,,inhibition,78.8%
C=CC(=O)N1CCC[C@@H](n2nc(-c3ccc(Oc4ccccc4)cc3)c3c(N)ncnc32)C1,KMS-12-BM,,,48 h,GI50,> 10 µM
NC(=S)NN=C(CS(=O)(=O)c1ccccc1)c1ccc(F)cc1,WM 266-4,MTT,100 µM,48 h,viability,24.4%
O=C(Cc1ccc(C(F)(F)F)cc1)Nc1cccc(C(=O)Nc2ccc3[nH]ncc3c2)c1,KM12,ATP luminescence,,72 h,IC50,48.4 µM
CN1C(=O)/C(=N\NC(=O)c2cc3ccccc3[nH]2)c2ccccc21,ZR75,,30 µM,,inhibition,73.1%
CNC(=O)c1cc(Oc2ccc(NC(=O)Nc3ccc(Cl)c(C(F)(F)F)c3)cc2)ccn1,WM 266-4,MTT,6.3 µM,48 h,viability,50.7%
CN1C(=O)/C(=N\NC(=O)c2cc3ccccc3[nH]2)c2cc(Br)ccc21,ZR75,,30 µM,,inhibition,90.2%
O=C(Nc1ccc(F)cc1)Nc1cccc(C(=O)Nc2ccc3[nH]ncc3c2)c1,KM12,ATP luminescence,,72 h,IC50,40.3 µM
O=C1Nc2ccc(Cl)cc2/C1=N/NC(=O)c1cc2ccccc2[nH]1,ZR75,,30 µM,,inhibition,53.9%
Cc1cc(C)n(C(=S)[S][Au][PH](CCCCCC[PH]([Au][S]C(=S)n2nc(C)cc2C)(c2ccccc2)c2ccccc2)(c2ccccc2)c2ccccc2)n1,KM12,,,,GI50,0.386 µM
C=CC(=O)N1CCC[C@@H](n2nc(-c3ccc(Oc4ccccc4)cc3)c3c(N)ncnc32)C1,JeKo-1,ATP luminescence,,72 h,GI50,20.1 µM
Cc1ccc(C(CS(=O)(=O)c2ccccc2)=NNc2nc(-c3ccc(OCCCCOc4ccc(-c5csc(NN=C(CS(=O)(=O)c6ccccc6)c6ccc(C)cc6)n5)cc4)cc3)cs2)cc1,WM 266-4,MTT,0.4 µM,48 h,viability,77%
Cn1c(=O)c(NN=C2C(=O)Nc3ccc(Br)cc32)nc2ccccc21,ZR75,,30 µM,,inhibition,62.1%
O=C1Nc2ccc(F)cc2/C1=N/NC(=O)c1cc2ccccc2[nH]1,ZR75,,30 µM,,inhibition,40%
Cc1ccc2c(c1)C(=NNc1nnc(Cc3ccccc3)c3ccccc13)C(=O)N2,ZR75,,30 µM,,inhibition,69.6%
CCN(CC)CCNC(=O)c1c(C)[nH]c(/C=C2\C(=O)Nc3ccc(F)cc32)c1C,ZR75,,30 µM,,inhibition,90.7%
COc1ccc2c(c1)C(=NNc1nnc(Cc3ccccc3)c3ccccc13)C(=O)N2,ZR75,,30 µM,,inhibition,30.9%
Cc1ccc(C(CS(=O)(=O)c2ccccc2)=NN=C2N=C(c3ccc(Br)cc3)CS2)cc1,WM 266-4,MTT,25 µM,48 h,viability,42.1%
CN1C(=O)/C(=N\NC(=O)c2cc3ccccc3[nH]2)c2cc(Cl)ccc21,ZR75,,30 µM,,inhibition,81.8%
Cn1c(=O)c(NN=C2C(=O)Nc3ccccc32)nc2ccccc21,ZR75,,30 µM,,inhibition,52.1%
Cc1ccc(C(CS(=O)(=O)c2ccccc2)=NNc2nc(C)c(N=Nc3cccc(C)c3)s2)cc1,WM 266-4,MTT,100 µM,48 h,viability,32.8%
Cn1c(=O)c(NN=C2C(=O)Nc3ccc(Cl)cc32)nc2ccccc21,ZR75,,30 µM,,inhibition,29.8%
CC(C)(C)c1nc(-c2cccc(NS(=O)(=O)c3c(F)cccc3F)c2F)c(-c2ccnc(N)n2)s1,WM 266-4,MTT,25 µM,48 h,viability,47.7%
COc1cccc(Oc2ccccc2NC(=O)CNC(=O)c2cccc3ccccc23)c1,SR,SRB,,48 h,GI50,0.115 µM
COc1ccc2c(c1)C(=NNc1nc3ccccc3n(C)c1=O)C(=O)N2,ZR75,,30 µM,,inhibition,76%
O=C(Nc1ccc(OC(F)(F)F)cc1)Nc1cccc(C(=O)Nc2ccc3[nH]ncc3c2)c1,KM12,ATP luminescence,,72 h,IC50,43.3 µM
Cc1ccc(C(CS(=O)(=O)c2ccccc2)=NNC2=NC(=O)C(=NNc3ccccc3)S2)cc1,WM 266-4,MTT,6.3 µM,48 h,viability,48.2%
